These results are taken from ChEMBL document CHEMBL4190328, “Design, Synthesis, and Biological Evaluation of Tetrahydroisoquinoline-Based Histone Deacetylase 8 Selective Inhibitors” (ACS Med Chem Lett, 2017).

Experiment [1] concerns the target Histone deacetylase 1 (Homo sapiens, UniProt Q13547). As to the kind of experiment: Inhibition of recombinant full-length human C-terminal FLAG-His-tagged HDAC1 expressed in baculovirus infected Sf9 insect cells using Boc-L-Lys(Ac)-AMC as substrate preincubated for 5 mins followed by substrate addition measured after 35 mins by fluorescence assay.
For experiment [2], the target named is T1, Histone deacetylase 8 (Homo sapiens, UniProt Q9BY41).
T1 sequence (Q9BY41 whole entry): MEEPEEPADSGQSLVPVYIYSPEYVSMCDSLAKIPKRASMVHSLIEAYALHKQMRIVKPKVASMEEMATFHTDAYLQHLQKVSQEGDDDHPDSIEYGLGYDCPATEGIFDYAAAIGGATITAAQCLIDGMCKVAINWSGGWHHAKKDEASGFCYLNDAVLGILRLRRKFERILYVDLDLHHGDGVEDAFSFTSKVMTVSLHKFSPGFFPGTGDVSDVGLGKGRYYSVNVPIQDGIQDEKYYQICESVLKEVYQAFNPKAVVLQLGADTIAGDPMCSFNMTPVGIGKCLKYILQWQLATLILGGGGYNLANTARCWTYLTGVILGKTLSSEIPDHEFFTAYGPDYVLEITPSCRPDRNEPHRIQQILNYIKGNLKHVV
Description: Inhibition of recombinant HDAC8 (unknown origin) expressed in Escherichia coli using fluor de Lys(R) as substrate pretreated for 5 mins followed by substrate addition measured after 35 mins by fluorescence assay.

For experiment [3], the target named is T2, Protein deacetylase HDAC6 (Homo sapiens) (UniProt Q9UBN7).
T2 sequence (whole entry): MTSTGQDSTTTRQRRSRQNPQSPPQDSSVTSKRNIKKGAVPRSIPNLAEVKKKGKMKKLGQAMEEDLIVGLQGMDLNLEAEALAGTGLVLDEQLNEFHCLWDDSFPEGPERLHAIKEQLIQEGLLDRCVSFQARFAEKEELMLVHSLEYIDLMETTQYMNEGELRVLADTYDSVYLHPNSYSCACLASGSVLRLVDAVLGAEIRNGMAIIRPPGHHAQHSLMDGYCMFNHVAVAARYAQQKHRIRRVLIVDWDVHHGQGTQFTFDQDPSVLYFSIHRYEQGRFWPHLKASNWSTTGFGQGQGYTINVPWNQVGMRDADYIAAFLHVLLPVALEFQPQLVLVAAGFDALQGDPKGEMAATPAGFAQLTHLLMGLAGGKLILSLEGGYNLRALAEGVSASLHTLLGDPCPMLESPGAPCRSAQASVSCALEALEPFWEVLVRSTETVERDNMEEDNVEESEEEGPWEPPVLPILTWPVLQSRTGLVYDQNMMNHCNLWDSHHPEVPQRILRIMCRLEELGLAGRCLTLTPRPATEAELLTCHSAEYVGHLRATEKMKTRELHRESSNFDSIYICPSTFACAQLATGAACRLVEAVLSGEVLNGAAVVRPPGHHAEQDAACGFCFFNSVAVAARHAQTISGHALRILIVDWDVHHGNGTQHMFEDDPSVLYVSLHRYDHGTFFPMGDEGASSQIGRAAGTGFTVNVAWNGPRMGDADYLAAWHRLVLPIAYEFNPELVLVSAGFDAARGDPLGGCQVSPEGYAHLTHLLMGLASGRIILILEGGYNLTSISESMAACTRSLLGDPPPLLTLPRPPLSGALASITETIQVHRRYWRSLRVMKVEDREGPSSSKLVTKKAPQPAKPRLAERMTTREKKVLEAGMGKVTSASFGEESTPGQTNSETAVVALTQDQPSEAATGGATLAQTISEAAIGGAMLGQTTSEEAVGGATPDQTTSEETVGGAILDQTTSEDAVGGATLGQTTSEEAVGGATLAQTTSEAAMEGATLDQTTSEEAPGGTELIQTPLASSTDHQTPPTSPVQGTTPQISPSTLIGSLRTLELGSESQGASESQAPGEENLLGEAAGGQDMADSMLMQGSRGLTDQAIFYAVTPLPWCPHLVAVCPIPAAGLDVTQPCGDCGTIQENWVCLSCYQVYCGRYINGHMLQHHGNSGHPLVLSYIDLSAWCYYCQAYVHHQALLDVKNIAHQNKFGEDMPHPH
Description: Inhibition of recombinant human HDAC6 at 10 uM using fluorogenic HDAC substrate 3 by fluorescence assay relative to control. In a few lines: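 HDAC6 activity was measured with test compound at 10 μM and reported as percent inhibition. Values are mean ± standard deviation of at least two independent experiments, rounded to two significant figures.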

Experiment [4] addresses Histone deacetylase 2 (Homo sapiens, UniProt Q92769). As to the kind of experiment: Inhibition of recombinant human full-length C-terminal His-tagged HDAC2 expressed in baculovirus infected Sf9 insect cells using Boc-L-Lys(Ac)-AMC as substrate preincubated for 5 mins followed by substrate addition measured after 35 mins by fluorescence assay.
Experiment [5] concerns the target Histone deacetylase 3/Nuclear receptor corepressor 2 (HDAC3/NCoR2) (Homo sapiens, UniProt O15379). Description: Inhibition of recombinant human full-length C-terminal His-tagged HDAC3 (395 to 489 residues)/human NCOR2 expressed in baculovirus infected Sf9 insect cells using Boc-L-Lys(Ac)-AMC as substrate pretreated for 5 mins followed by substrate addition measured after 35 mins by fluorescence assay.

For experiment [6], the species on record is Homo sapiens. As to the kind of experiment: Selectivity ratio of IC50 for recombinant human full-length C-terminal His-tagged HDAC3 (395 to 489 residues)/human NCOR2 expressed in baculovirus infected Sf9 insect cells to IC50 for recombinant HDAC8 (unknown origin) expressed in Escherichia coli.
For experiment [7], the species on record is Homo sapiens. As to the kind of experiment: Selectivity ratio of IC50 for recombinant full-length human C-terminal FLAG-His-tagged HDAC1 expressed in baculovirus infected Sf9 insect cells to IC50 for recombinant HDAC8 (unknown origin) expressed in Escherichia coli.
The species named for experiment [8] is Homo sapiens. As to the kind of experiment: Selectivity ratio of IC50 for recombinant human full-length C-terminal His-tagged HDAC2 expressed in baculovirus infected Sf9 insect cells to IC50 for recombinant HDAC8 (unknown origin) expressed in Escherichia coli.
Experiment [9] relates to SH-SY5Y. As to the kind of experiment: Inhibition of class 2 HDAC in human SH-SY5Y cells assessed as increase in acetylation of alpha-tubulin at 0.1 to 10 uM after 24 hrs by Western blot analysis. Type of experiment: cell-based. An outline of the steps:
(§1)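 SH-SY5Y cells were treated with the stated concentrations for 24 h. Lysates were analysed by Western blot for acetylated histone H3 and acetylated α-tubulin.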
(A western blot detects proteins with antibodies after separation by electrophoresis.)

Experiment [10] concerns SH-SY5Y. As to the kind of experiment: Inhibition of class 1 HDAC in human SH-SY5Y cells assessed as increase in acetylation of histone H3 at 0.1 to 10 uM after 24 hrs by Western blot analysis. Type of experiment: cell-based. An outline of the steps: as §1
For experiment [11], the system named is SH-SY5Y. Description: Cytotoxicity against human SH-SY5Y cells expressing TP53 at 10 uM supplemented with fresh medium containing compound every 3 days measured after 72 hrs by CellTiter96 AQueous one solution cell proliferation assay. The experiment is classed as functional, cell-based.
The subject of experiment [12] is SK-N-AS. Description: Cytotoxicity against human SK-N-AS cells expressing TP53 mutation by CellTiter96 AQueous one solution cell proliferation assay. The experiment is classed as functional, cell-based.
For experiment [13], the system named is SH-SY5Y. As to the kind of experiment: Cytotoxicity against human SH-SY5Y cells expressing TP53 by CellTiter96 AQueous one solution cell proliferation assay. Type of experiment: functional, cell-based.
The test system of experiment [14] is Kelly. As to the kind of experiment: Cytotoxicity against human Kelly cells expressing TP53 mutation by CellTiter96 AQueous one solution cell proliferation assay. The experiment is classed as functional, cell-based.
Experiment [15] relates to SH-SY5Y. To be noted: Homo sapiens, at 10 µM.
Experiment [16] concerns IMR-5. Description: Cytotoxicity against human IMR5 cells expressing TP53 by CellTiter96 AQueous one solution cell proliferation assay. Type of experiment: functional, cell-based.
Experiment [17] deals with SH-SY5Y. To be noted: Homo sapiens, at 10 µM. The source holds these as a separate data set.

Structures are written as SMILES. Calls of active or inactive are those of the source. The calls are words filed in the database; no cut-off is given here.

Chain of Histone deacetylase 1 (Q13547 whole entry): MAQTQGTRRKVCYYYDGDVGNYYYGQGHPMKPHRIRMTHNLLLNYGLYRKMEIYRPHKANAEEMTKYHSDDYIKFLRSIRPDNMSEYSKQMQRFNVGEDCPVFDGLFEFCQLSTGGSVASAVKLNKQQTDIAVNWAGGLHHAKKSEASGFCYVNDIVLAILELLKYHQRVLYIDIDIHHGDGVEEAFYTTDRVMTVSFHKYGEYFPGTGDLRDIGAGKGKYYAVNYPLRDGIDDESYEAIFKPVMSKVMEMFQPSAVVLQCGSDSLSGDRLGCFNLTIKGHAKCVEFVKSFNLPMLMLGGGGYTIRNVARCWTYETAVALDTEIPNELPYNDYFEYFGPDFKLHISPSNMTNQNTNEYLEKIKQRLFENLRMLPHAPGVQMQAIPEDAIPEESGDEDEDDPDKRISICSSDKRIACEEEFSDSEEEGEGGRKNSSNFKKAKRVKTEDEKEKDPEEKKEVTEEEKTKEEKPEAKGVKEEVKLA
Chain of Histone deacetylase 2 (Q92769 whole entry, the tested form may be a part): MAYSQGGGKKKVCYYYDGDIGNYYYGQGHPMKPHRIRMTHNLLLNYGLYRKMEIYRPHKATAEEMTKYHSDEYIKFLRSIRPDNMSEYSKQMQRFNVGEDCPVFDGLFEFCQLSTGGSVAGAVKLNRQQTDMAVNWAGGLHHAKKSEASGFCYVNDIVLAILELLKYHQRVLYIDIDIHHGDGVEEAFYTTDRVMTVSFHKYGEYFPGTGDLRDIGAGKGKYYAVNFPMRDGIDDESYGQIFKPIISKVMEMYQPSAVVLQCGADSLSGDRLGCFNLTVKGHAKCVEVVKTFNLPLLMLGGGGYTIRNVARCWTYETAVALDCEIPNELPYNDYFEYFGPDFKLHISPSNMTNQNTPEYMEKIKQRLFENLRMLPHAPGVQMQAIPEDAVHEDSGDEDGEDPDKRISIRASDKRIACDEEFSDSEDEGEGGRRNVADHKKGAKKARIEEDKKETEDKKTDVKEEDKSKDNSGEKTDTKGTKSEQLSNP
Chain of Histone deacetylase 3/Nuclear receptor corepressor 2 (HDAC3/NCoR2) (O15379 whole entry, the tested form may be a part): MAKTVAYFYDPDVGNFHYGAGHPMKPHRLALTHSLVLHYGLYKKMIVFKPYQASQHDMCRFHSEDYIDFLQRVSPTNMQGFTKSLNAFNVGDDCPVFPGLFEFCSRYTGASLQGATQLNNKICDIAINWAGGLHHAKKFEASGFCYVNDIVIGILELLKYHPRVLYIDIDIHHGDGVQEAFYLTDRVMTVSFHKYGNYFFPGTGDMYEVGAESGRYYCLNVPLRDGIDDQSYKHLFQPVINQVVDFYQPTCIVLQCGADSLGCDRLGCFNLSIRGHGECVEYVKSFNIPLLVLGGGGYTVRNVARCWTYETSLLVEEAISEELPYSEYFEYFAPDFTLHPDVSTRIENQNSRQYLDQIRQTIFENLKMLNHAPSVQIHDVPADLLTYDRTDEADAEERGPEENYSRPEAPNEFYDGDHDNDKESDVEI
Chain of Histone deacetylase 3/Nuclear receptor corepressor 2 (HDAC3/NCoR2) (Q9Y618 whole entry, further chain, the tested form may be a part): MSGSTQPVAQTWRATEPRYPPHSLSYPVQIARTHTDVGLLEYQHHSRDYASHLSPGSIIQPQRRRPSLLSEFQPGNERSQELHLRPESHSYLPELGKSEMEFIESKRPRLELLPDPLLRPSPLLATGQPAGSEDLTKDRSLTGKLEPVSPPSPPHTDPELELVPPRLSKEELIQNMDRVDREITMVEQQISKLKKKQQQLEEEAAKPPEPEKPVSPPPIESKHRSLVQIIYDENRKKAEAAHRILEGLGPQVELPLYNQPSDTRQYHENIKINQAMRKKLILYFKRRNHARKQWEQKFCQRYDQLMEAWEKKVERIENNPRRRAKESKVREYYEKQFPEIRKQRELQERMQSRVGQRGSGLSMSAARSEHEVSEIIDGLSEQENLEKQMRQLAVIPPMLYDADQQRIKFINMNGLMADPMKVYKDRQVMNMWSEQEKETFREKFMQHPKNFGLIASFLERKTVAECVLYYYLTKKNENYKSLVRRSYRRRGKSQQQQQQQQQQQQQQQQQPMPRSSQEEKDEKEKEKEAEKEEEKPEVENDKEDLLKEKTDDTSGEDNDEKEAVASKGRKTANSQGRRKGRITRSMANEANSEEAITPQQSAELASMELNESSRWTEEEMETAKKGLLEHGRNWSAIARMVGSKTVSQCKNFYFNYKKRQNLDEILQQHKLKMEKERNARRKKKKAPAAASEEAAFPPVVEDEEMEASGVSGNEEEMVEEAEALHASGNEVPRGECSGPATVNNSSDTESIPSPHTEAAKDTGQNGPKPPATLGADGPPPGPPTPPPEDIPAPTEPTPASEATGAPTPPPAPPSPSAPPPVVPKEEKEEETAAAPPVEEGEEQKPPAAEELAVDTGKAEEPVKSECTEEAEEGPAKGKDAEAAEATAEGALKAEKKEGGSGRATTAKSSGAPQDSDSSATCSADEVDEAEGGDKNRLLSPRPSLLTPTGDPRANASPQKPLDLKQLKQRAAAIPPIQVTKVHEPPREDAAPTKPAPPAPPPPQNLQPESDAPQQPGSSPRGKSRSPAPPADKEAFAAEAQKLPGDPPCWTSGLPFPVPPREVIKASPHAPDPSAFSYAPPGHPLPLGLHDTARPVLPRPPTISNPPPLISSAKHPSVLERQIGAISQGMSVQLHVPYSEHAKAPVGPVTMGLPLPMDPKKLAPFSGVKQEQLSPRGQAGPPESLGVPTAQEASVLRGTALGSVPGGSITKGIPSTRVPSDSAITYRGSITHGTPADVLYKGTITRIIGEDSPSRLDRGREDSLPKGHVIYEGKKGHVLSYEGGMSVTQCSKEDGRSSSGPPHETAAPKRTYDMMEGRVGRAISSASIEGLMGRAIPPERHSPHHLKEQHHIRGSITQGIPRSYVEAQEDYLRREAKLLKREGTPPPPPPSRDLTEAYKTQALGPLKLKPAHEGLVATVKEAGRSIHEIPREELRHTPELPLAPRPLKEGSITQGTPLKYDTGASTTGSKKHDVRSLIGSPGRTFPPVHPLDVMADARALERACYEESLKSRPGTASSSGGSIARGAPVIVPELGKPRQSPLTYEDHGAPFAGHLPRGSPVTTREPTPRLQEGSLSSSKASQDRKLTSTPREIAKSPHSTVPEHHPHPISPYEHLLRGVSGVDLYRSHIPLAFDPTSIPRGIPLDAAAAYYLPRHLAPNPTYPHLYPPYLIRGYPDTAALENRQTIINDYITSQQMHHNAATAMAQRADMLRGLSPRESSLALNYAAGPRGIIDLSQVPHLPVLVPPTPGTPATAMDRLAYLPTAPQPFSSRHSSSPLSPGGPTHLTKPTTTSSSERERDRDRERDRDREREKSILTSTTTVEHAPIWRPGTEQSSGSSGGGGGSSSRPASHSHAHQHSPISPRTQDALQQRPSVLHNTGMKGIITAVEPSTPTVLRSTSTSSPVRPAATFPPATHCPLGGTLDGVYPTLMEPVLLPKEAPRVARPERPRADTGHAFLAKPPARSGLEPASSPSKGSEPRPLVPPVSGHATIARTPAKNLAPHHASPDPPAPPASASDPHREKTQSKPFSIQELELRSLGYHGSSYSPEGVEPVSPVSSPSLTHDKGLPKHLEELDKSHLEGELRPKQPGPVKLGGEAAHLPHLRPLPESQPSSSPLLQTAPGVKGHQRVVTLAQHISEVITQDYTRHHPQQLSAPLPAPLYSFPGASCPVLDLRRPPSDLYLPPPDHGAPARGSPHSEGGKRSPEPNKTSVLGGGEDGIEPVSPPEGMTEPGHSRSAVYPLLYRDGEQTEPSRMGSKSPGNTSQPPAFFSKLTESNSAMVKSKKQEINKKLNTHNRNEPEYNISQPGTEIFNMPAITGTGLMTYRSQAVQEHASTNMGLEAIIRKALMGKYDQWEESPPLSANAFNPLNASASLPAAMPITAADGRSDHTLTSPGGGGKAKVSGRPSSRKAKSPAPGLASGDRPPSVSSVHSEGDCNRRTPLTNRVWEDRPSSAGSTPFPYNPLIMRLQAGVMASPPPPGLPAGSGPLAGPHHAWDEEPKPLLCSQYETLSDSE

Turning to `O=C(CCN1CCc2ccccc2C1C1CCCCC1)NO` (stereo not given), the IC50 (usually the concentration at which inhibition is half-maximal) in experiment [1] was greater than 100 µM; in experiment [2], 6.7 µM; in experiment [4] it was greater than 100 µM; in experiment [5], 75 µM. In experiment [3], the inhibition (commonly the percentage by which the read-out fell short of the control) came to 32%.
Regarding `O=C(CCCCN1CCc2ccccc2C1c1ccccc1)NO` (stereo not given), the half-maximal inhibitory concentration (IC50) in experiment [1] was 0.77 µM; in [2], 0.044 µM; in experiment [4], 2.7 µM; in [5], 0.81 µM. Further, the inhibition in experiment [3] is 93%. Moreover, the Ratio IC50 in [6] was 18; in experiment [7], 18; in experiment [8] it was 61.
`O=C(CCCCN(Cc1ccccc1)Cc1ccccc1)NO`: the IC50 in [1] stood at 1.8 µM; in [2], 1.9 µM; in experiment [4] it was 5.4 µM; in experiment [5], 1.4 µM.
Turning to `COc1ccc(C2c3ccccc3CCN2CCC(=O)NO)cc1` (stereo not given), the 50% inhibitory concentration (IC50) is 27 µM in experiment [1], 0.082 µM in experiment [2], greater than 100 µM in [4] and greater than 100 µM in experiment [5]. Further, the inhibition in experiment [3] amounted to 21%. Also, the inhibition result in experiment [9] and in experiment [10] was “inactive” in each case. The Ratio IC50 in experiment [7] stood at 330. In experiment [11], the result was Active.
As for `O=C(CCN1CCc2ccccc2C1c1ccc2ccccc2c1)NO` (stereo not given), the IC50 in [1] is 2.4 µM; in experiment [2], 0.39 µM; in experiment [4] it was 13 µM; in [5], 3.4 µM. The inhibition in experiment [3] turned out to be 74%.
Take `O=C(CCN1CCc2ccccc2C1c1ccc(C(F)(F)F)cc1)NO` (stereo not given): the IC50 in experiment [1] was 18 µM; in experiment [2] it was 0.19 µM; in [4], greater than 100 µM; in experiment [5], 27 µM. Moreover, in experiment [3], the inhibition was 26%.
As to `CCOc1ccc(C2c3ccccc3CCN2CCC(=O)NO)cc1` (stereo not given), the IC50 in experiment [1] was 24 µM; in experiment [2], 0.21 µM; in experiment [4] it was 99 µM; in [5], greater than 100 µM. In addition, the inhibition in experiment [3] stood at 5.7%.
`O=C(CCN(Cc1ccccc1)Cc1ccccc1)NO`: the IC50 in experiment [1] is 33 µM; in experiment [2], 1.4 µM; in experiment [4], greater than 100 µM; in [5] it was 52 µM. The Ratio IC50 is 37 in experiment [6], 24 in experiment [7] and greater than 71 in experiment [8].
With `CC(C)(C)c1ccc(C2c3ccccc3CCN2CCC(=O)NO)cc1` (stereo not given), the IC50 stood at 18 µM in [1], 0.48 µM in experiment [2], 29 µM in experiment [4] and 29 µM in experiment [5]. Also, in experiment [3], the inhibition came out at 30%.
Turning to `O=C(CCN1CCc2ccccc2C1c1cccc(C(F)(F)F)c1)NO` (stereo not given), the IC50 in experiment [1] is 37 µM; in experiment [2], 0.34 µM; in experiment [4], greater than 100 µM; in experiment [5], greater than 100 µM. Also, the inhibition in [3] worked out at 17%.
On to `COc1ccc(Cn2ccc3ccc(C(=O)NO)cc32)cc1`, for which the outcome in experiment [12], in experiment [13], in [14] and in [16] was Active. The inhibition result in [15] and in [17] was “inactive” in each case.
In the case of `O=C(CCN1CCc2ccccc2C1c1ccccc1)NO` (stereo not given), the half-inhibitory concentration (IC50) was 4.4 µM in experiment [1], 0.95 µM in experiment [2], 40 µM in experiment [4] and 10 µM in experiment [5]. Moreover, the inhibition in experiment [3] is 35%.
`O=C(CCCCCCN1CCc2ccccc2C1)NO`: the IC50 is 0.098 µM in experiment [1], 1.9 µM in experiment [2], 0.33 µM in experiment [4] and 0.097 µM in experiment [5]. For the same compound, in experiment [3], the inhibition came out at 97%.
Consider `O=C(CCCCCCN(Cc1ccccc1)Cc1ccccc1)NO`, for which the IC50 in experiment [1] was 1.1 µM; in [2], 4 µM; in experiment [4], 2.7 µM; in [5] it was 1.1 µM.
As to `O=C(CN1CCc2ccccc2C1c1ccccc1)NO` (stereo not given), the IC50 in [1] was greater than 100 µM; in experiment [2], 19 µM; in [4] it was greater than 100 µM; in experiment [5], greater than 100 µM. In addition, the inhibition in experiment [3] worked out at 17%.
For the compound `COc1cccc(C2c3ccccc3CCN2CCC(=O)NO)c1` (stereo not given), the concentration for half-maximal inhibition (IC50) in experiment [1] was 13 µM; in [2], 0.11 µM; in [4], 69 µM; in [5], 34 µM. Also, the inhibition in experiment [3] came to 27%.
For `O=C(CCNCc1ccccc1)NO`, the IC50 is 50 µM in [1], greater than 100 µM in experiment [2], greater than 100 µM in experiment [4] and 72 µM in experiment [5].
Turning to `O=C(CCN1CCc2ccccc2C1)NO`, the IC50 in [1] was 57 µM; in experiment [2], 19 µM; in [4] it was greater than 100 µM; in [5], 98 µM. Also, the inhibition in experiment [3] is 31%.
Take `O=C(CCCCNCc1ccccc1)NO`: the concentration for half-maximal inhibition (IC50) in [1] was 14 µM; in experiment [2] it was 10 µM; in experiment [4] it was 58 µM; in experiment [5], 22 µM.
Consider `O=C(CCCCCCNCc1ccccc1)NO`, for which the 50% inhibitory concentration (IC50) was 0.34 µM in experiment [1], 1.8 µM in experiment [2], 3.1 µM in experiment [4] and 0.43 µM in [5].
